The source of these data is PMC10841542 (Immunology, 2023).

Assay [1] relates to ERAP1 WT. Description: Steady-state kinetics of L-AMC hydrolysis ± 7-mer peptide activator, ERAP1 WT. As to conditions: pH 8.0, 27 °C. The class given is biochemical, human. In a few lines:
(§1)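 Steady-state kinetics used purified His6-tagged ERAP1 (allotype-1, WT or mutant) from baculovirus-infected Sf9 cells at 1.5 µg ml-1. Buffer was 50 mM Tris/HCl pH 8.0, 0.1 M NaCl at 27 °C, with L-AMC at 0–2,000 µM, with or without 100 µM 7-mer peptide. AMC release (ex 380/em 460 nm) was followed for 5 min. Initial rates from three time points (nmoles.min-1.µg-1) were curve-fitted for Vmax, K1/2 and Hill coefficient. Comparisons used Brown-Forsyth one-way ANOVA with Tukey's test.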

The target of assay [2] is T1, ERAP1 I681R (Homo sapiens, UniProt Q9NZ08, I681R). Description: Steady-state kinetics of L-AMC hydrolysis ± 7-mer peptide activator, I681R. Conditions: pH 8.0, 27 °C. The class given is biochemical. In a few lines:
as §1

For assay [3], the target named is T2, ERAP1 L733R (Homo sapiens, UniProt Q9NZ08, L733R). Description: Steady-state kinetics of L-AMC hydrolysis ± 7-mer peptide activator, L733R. The class given is biochemical. Conditions: pH 8.0, 27 °C. An outline of the steps: as §1
For assay [4], the system named is ERAP1 L734R. Description: Steady-state kinetics of L-AMC hydrolysis ± 7-mer peptide activator, L734R. As to conditions: pH 8.0, 27 °C. The class given is biochemical, human. In a few lines:
as §1

The target in assay [5] is T3, ERAP1 V737R (Homo sapiens, UniProt Q9NZ08, V737R). Nature of the assay: Steady-state kinetics of L-AMC hydrolysis ± 7-mer peptide activator, V737R. As to conditions: pH 8.0, 27 °C; for allosteric activation in steady state kinetics: 100 μM peptide, 0–2,000 μM L-AMC. The class given is biochemical. In a few lines:
as §1

For assay [6], the target named is T4, ERAP1 F803R (Homo sapiens, UniProt Q9NZ08, F803R). Description: Steady-state kinetics of L-AMC hydrolysis ± 7-mer peptide activator, F803R. As to conditions: pH 8.0, 27 °C. The class given is biochemical. In a few lines:
as §1

Assay [7] deals with ERAP1 WT. Description: Simple activation assay. The class given is biochemical, human. As to conditions: 100 μM L-AMC, pH 8.0, 25 °C, 5 min; for activation of L-AMC hydrolysis over basal level: 100 μM peptide. An outline of the steps: (§2)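 ERAP1 enzyme: allotype-1, WT or point mutant, with a C-terminal His6 tag. It was expressed in Sf9 cells by baculovirus and purified by Ni-NTA and gel filtration. Assay: 1.5 µg ml-1 enzyme in 50 mM Tris/HCl pH 8.0, 0.1 M NaCl at 25 °C, with or without 100 µM 7-mer peptide activator. Hydrolysis of 100 µM L-AMC was followed for 5 min by AMC fluorescence (ex 380/em 460 nm), calibrated with AMC standards.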

In assay [8] the target is T1, ERAP1 I681R. Nature of the assay: Simple activation assay. As to conditions: 100 μM L-AMC, pH 8.0, 25 °C, 5 min. The class given is biochemical. An outline of the steps: as §2
The target in assay [9] is T2, ERAP1 L733R. Nature of the assay: Simple activation assay. As to conditions: 100 μM L-AMC, pH 8.0, 25 °C, 5 min. The class given is biochemical. In a few lines:
as §2

The subject of assay [10] is ERAP1 L734R. Description: Simple activation assay. As to conditions: 100 μM L-AMC, pH 8.0, 25 °C, 5 min. The class given is biochemical, human. An outline of the steps:
as §2

Assay [11] deals with T3, ERAP1 V737R. Description: Simple activation assay. The class given is biochemical. Conditions: 100 μM L-AMC, pH 8.0, 25 °C, 5 min. An outline of the steps:
as §2

For assay [12], the system named is ERAP1 F803R. Nature of the assay: Simple activation assay. The class given is biochemical, human. As to conditions: 100 μM L-AMC, pH 8.0, 25 °C, 5 min; for activation of L-AMC hydrolysis over basal level: 100 μM peptide. In a few lines: as §2
A further assay has as its system ERAP1 WT and variants. The class given is biochemical, human. Conditions: 100 μM peptide; most enzyme variants; 0–2,000 μM L-AMC; pH 8.0; 27 °C. In a few lines:
as §1

The subject of assay [13] is ERAP1 WT. Nature of the assay: Allosteric activation of L-AMC hydrolysis, varying peptide effector, ERAP1 WT. The class given is biochemical, human. Conditions: 0–2,000 μM peptide, 100 μM L-AMC, 27 °C, three independent repeats. An outline of the steps: (§3)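 Recombinant human ERAP1 (allotype-1, WT or Arg point mutant) carrying a C-terminal His6 tag, expressed in baculovirus-infected Sf9 cells and purified by Ni-NTA then gel filtration (full-length peak). 1.5 µg/ml enzyme with 100 µM L-AMC and 7-mer peptide activator varied 0–2,000 µM, in 50 mM Tris/HCl pH 8.0, 0.1 M NaCl, 27 °C, 5 min. AMC fluorescence read at ex 380/em 460 nm against AMC standards. Vmax and AC50 fitted to Michaelis-Menten.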

Assay [14] concerns the target T1, ERAP1 I681R. Description: Allosteric activation of L-AMC hydrolysis, varying peptide effector, I681R. The class given is biochemical. As to conditions: 0–2,000 μM peptide, 100 μM L-AMC, 27 °C, three independent repeats. In a few lines: as §3
The target in assay [15] is T2, ERAP1 L733R. Description: Allosteric activation of L-AMC hydrolysis, varying peptide effector, L733R. The class given is biochemical. As to conditions: 0–2,000 μM peptide, 100 μM L-AMC, 27 °C, three independent repeats. In a few lines: as §3
Assay [16] concerns the target ERAP1 L734R (Homo sapiens, UniProt Q9NZ08, L734R). Description: Allosteric activation of L-AMC hydrolysis, varying peptide effector, L734R. The class given is biochemical. As to conditions: 0–2,000 μM peptide, 100 μM L-AMC, 27 °C, three independent repeats. In a few lines:
as §3

Assay [17] deals with T3, ERAP1 V737R. Description: Allosteric activation of L-AMC hydrolysis, varying peptide effector, V737R. The class given is biochemical. Conditions: 0–2,000 μM peptide, 100 μM L-AMC, 27 °C, three independent repeats. In a few lines:
as §3

Assay [18] deals with T4, ERAP1 F803R. Nature of the assay: Allosteric activation of L-AMC hydrolysis, varying peptide effector, F803R. The class given is biochemical. Conditions: 0–2,000 μM peptide, 100 μM L-AMC, 27 °C, three independent repeats. In a few lines:
as §3

The subject of assay [19] is ERAP1 WT. Nature of the assay: N-terminal peptide trimming, LC-MS/MS, ERAP1 WT. The class given is biochemical, human. As to conditions: from 11-mer KL1, pH 7.8, 30 °C, two independent experiments.
For assay [20], the target named is ERAP1 F803R (Homo sapiens, UniProt Q9NZ08, F803R/R127P). Description: N-terminal peptide trimming, LC-MS/MS, F803R. The class given is biochemical. As to conditions: from 11-mer KL1, pH 7.8, 30 °C, two independent experiments.
The next assay has as its system ERAP1. As to conditions: cited from earlier work.
Where [21] appears, read: no peptide activator, three independent repeats.
Where [22] appears, read: 100 μM peptide, 0–2,000 μM L-AMC.
The mark [23] stands for this setting: 1.5 μg/ml enzyme, 50 mM Tris/HCl pH 8.0, 0.1 M NaCl, 5 min.
The mark [24] stands for this setting: read-out: AC50 (half maximal activation concentration), pH 8.0.
Setting [25] is: 100 μM peptide, relative to wildtype.

Entries after “also recorded” stand apart in the source; their conditions may differ.

T1 sequence (Q9NZ08 whole entry I681R): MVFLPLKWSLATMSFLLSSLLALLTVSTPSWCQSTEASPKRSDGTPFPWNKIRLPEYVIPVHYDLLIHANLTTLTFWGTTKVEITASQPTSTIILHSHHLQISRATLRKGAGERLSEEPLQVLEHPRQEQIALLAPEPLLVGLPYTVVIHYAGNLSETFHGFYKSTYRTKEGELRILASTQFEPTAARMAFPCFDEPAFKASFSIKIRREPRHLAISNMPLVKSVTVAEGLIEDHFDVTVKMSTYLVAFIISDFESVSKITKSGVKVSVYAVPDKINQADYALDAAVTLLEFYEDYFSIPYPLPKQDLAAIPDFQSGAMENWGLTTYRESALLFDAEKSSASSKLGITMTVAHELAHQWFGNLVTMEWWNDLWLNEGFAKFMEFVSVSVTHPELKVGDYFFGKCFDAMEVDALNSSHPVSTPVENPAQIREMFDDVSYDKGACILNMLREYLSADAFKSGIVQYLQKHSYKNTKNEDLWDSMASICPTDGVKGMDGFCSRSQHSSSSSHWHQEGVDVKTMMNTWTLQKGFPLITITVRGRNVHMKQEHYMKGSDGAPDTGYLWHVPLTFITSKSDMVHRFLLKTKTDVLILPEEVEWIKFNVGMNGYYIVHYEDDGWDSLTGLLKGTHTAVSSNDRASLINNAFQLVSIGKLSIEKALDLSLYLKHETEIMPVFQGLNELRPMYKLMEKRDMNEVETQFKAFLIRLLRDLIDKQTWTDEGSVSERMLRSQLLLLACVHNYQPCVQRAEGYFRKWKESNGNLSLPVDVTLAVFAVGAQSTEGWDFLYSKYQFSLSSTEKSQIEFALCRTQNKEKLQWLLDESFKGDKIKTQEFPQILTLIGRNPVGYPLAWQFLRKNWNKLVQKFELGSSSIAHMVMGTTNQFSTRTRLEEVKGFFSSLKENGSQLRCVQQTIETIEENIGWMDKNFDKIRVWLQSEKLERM
T2 sequence (Q9NZ08 whole entry L733R): as the sequence (Q9NZ08 whole entry I681R) above, with R681I, L733R counted along it
T4 sequence (Q9NZ08 whole entry F803R): as the sequence (Q9NZ08 whole entry I681R) above, with R681I, F803R counted along it
T3 sequence (Q9NZ08 whole entry V737R): as the sequence (Q9NZ08 whole entry I681R) above, with R681I, V737R counted along it
Chain of ERAP1 L734R (Homo sapiens, UniProt Q9NZ08, L734R) (Q9NZ08 whole entry L734R): as the sequence (Q9NZ08 whole entry I681R) above, with R681I, L734R counted along it
Chain of ERAP1 F803R (Homo sapiens, UniProt Q9NZ08, F803R/R127P) (Q9NZ08 whole entry R127P/F803R): as the sequence (Q9NZ08 whole entry I681R) above, with R127P, R681I, F803R counted along it

`Cc1cc(=O)oc2cc(NC(=O)[C@@H](N)CC(C)C)ccc12` [L-AMC, leucine-7-amido-4-methyl-coumarin, reference compound]: the “Hill coef. (h)” value in the assay with ERAP1 WT [1] (setting [21]) came out at 2.6; at ERAP1 I681R [2] (setting [21]) it was 1.8; on ERAP1 L733R [3] (setting [21]) it was 1.5; in the assay on ERAP1 L734R [4] (setting [21]), 1.3; at ERAP1 V737R [5] (setting [21]), 1.9. For the same compound, the “K1/2 (half-Vmax concentration of L-AMC)” value in the assay with ERAP1 WT [1] (setting [21]) was 0.38 ± 0.05 mM; on ERAP1 I681R [2] (setting [21]) it was 0.23 ± 0.04 mM; at ERAP1 L733R [3] (setting [21]), 0.19 ± 0.03 mM; in the assay on ERAP1 L734R [4] (setting [21]) it was 0.33 ± 0.09 mM; at ERAP1 V737R [5] (setting [21]), 0.52 ± 0.09 mM; at ERAP1 F803R [6] (setting [21]), 0.39 ± 0.06 mM. The “basal L-AMC hydrolysis” value was “low but detectable basal level” in the assay with ERAP1 WT [7] (no peptide); “low but detectable basal level; also recorded: higher than the other mutant enzymes and the WT enzyme” at ERAP1 I681R [8] (no peptide); “low but detectable basal level” at ERAP1 L733R [9] (no peptide); “low but detectable basal level; also recorded: higher than the other mutant enzymes and the WT enzyme” in the assay on ERAP1 L734R [10] (no peptide); “low but detectable basal level” at ERAP1 V737R [11] (no peptide); “low but detectable basal level” with ERAP1 F803R [12] (no peptide).

In the case of IINFEKE, at ERAP1 V737R [5], the “allosteric activation in steady state kinetics” value was “significantly activated; also recorded: not a very effective activator”. Moreover, the “activation of L-AMC hydrolysis over basal level” value in the assay with ERAP1 WT [7] is “not activated significantly above their basal levels; also recorded: did not show significant difference from their respective basal activity”; at ERAP1 I681R [8] (100 μM peptide) it was “not activated significantly above their basal levels”; at ERAP1 L733R [9] (100 μM peptide), “not activated significantly above their basal levels; also recorded: did not show significant difference from their respective basal activity”; with ERAP1 L734R [10] (100 μM peptide), “not activated significantly above their basal levels”; at ERAP1 V737R [11] (100 μM peptide), “slight but significant activation”; in the assay with ERAP1 F803R [12], “not activated significantly above their basal levels; also recorded: did not show significant difference from their respective basal activity”. At ERAP1 V737R [11] (100 μM peptide), the “activation of L-AMC hydrolysis above basal activity” value is ~ 30%. Besides, the “change of sigmoidal curves, h values, or Vmax” value in the assay with ERAP1 WT and variants was “did not change much the sigmoidal curves”.

Regarding IINFEKL, the “allosteric activation in steady state kinetics” value is recorded as “significant or dramatic increase of Vmax; also recorded: effective allosteric activator” in the assay on ERAP1 WT [1] (setting [22]); “significant or dramatic increase of Vmax” on ERAP1 I681R [2] (setting [22]); “significant or dramatic increase of Vmax” at ERAP1 L733R [3] (setting [22]); “significant or dramatic increase of Vmax” in the assay with ERAP1 L734R [4] (setting [22]); “significant or dramatic increase of Vmax” on ERAP1 V737R [5]; “significant or dramatic increase of Vmax; also recorded: effective allosteric activator” at ERAP1 F803R [6] (setting [22]). Further, the “Vmax of L-AMC hydrolysis, peptide activator varied” value in the assay on ERAP1 WT [13] (setting [23]) was 241 ± 6 nmol/min/µg; on ERAP1 I681R [14] (setting [23]) it was 175 ± 54 nmol/min/µg; at ERAP1 L733R [15] (setting [23]), 211 ± 10 nmol/min/µg; on ERAP1 L734R [16] (setting [23]), 112 ± 8 nmol/min/µg; at ERAP1 V737R [17] (setting [23]), 62 ± 7 nmol/min/µg; at ERAP1 F803R [18] (setting [23]) it was 217 ± 9 nmol/min/µg. For the same compound, the AC50 in the assay with ERAP1 WT [13] (setting [24]) amounted to 80 ± 10 µM; on ERAP1 I681R [14] (setting [24]) it was 1460 ± 840 µM; at ERAP1 L733R [15] (setting [24]), 440 ± 60 µM; at ERAP1 L734R [16] (setting [24]), 580 ± 120 µM; on ERAP1 V737R [17] (setting [24]), 590 ± 170 µM; on ERAP1 F803R [18] (setting [24]), 170 ± 30 µM. Also, the “activation of L-AMC hydrolysis over basal level” value was “significant increase” in the assay on ERAP1 WT [7]; “lowest activity in the presence of IINFEKL peptide and with the smallest activation from its basal activity” on ERAP1 V737R [11] (100 μM peptide); “significant increase” with ERAP1 F803R [12]. Besides, the entries for the “allosteric activation compared to wildtype enzyme” value on ERAP1 I681R [8] (setting [25]), on ERAP1 L733R [9] (setting [25]) and in the assay with ERAP1 L734R [10] (setting [25]) were “about 75%”, approximately 50% and approximately 55%, respectively.

Regarding LESIINFEKL [KL2], the “time after which the amount of 10-mer product began to decrease” value with ERAP1 WT [19] and on ERAP1 F803R [20] was more than 10 min in each case.

With QLESIINFEKL [KL1], the “processing by ERAP1” value in the assay on ERAP1 is recorded as “efficiently processed by ERAP1”.
